Assay results reported in ChEMBL document CHEMBL1938381, “Design, synthesis, and structure-activity relationship studies of conformationally restricted mutilin 14-carbamates” (2012).
Converted amounts (≈) assume the structure as drawn.

Columns and labels:
Type in all cases: functional
[1] = tested on: Staphylococcus epidermidis; assay: Antibacterial activity against methicillin-susceptible Staphylococcus epidermidis by agar microdilution method
Procedure, shortened: (§1)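 MIC by agar microdilution following NCCLS standard M7-A6 (2003), tested against clinical isolates: MRSA n = 6, MRSE n = 5, MSSA n = 5, MSSE n = 5; values given as a single MIC or a range across isolates.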

[2] = tested on: Staphylococcus epidermidis; assay: Antibacterial activity against methicillin-resistant Staphylococcus epidermidis by agar microdilution method; procedure, shortened: as §1
Staphylococcus aureus [3] = assay: Antibacterial activity against methicillin-susceptible Staphylococcus aureus by agar microdilution method; procedure, shortened: as §1
Streptococcus pneumoniae = assay: Antibacterial activity against Streptococcus pneumoniae by agar microdilution method
Procedure, shortened: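 MIC read by agar microdilution following NCCLS standard M7-A6 (2003), against a panel of 3 Streptococcus pneumoniae clinical isolates. Values in µg/mL, given as a range where the isolates differed.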

Staphylococcus aureus [4] = assay: Antibacterial activity against methicillin-resistant Staphylococcus aureus by agar microdilution method; procedure, shortened: as §1

| Structure (SMILES) | MIC [1] | MIC [2] | MIC (Staphylococcus aureus [3]) | MIC (Streptococcus pneumoniae) | MIC (Staphylococcus aureus [4]) |
| --- | --- | --- | --- | --- | --- |
| C=C[C@]1(C)C[C@@H](OC(=O)N2Cc3c(OC)cccc3C2=O)[C@]2(C)[C@H](C)CC[C@]3(CCC(=O)[C@H]32)[C@@H](C)[C@@H]1O | 2 µg/mL (≈ 3.92 µM) | 2 µg/mL (≈ 3.92 µM) | 2 µg/mL (≈ 3.92 µM) | 4 µg/mL (≈ 7.85 µM) | 2 µg/mL (≈ 3.92 µM) |
| C=C[C@]1(C)C[C@@H](OC(=O)N2Cc3c(cccc3[N+](=O)[O-])C2=O)[C@]2(C)[C@H](C)CC[C@]3(CCC(=O)[C@H]32)[C@@H](C)[C@@H]1O | 0.5 µg/mL (≈ 0.953 µM) | 0.5 µg/mL (≈ 0.953 µM) | 0.5 µg/mL (≈ 0.953 µM) | 0.5 µg/mL (≈ 0.953 µM) | 0.5 µg/mL (≈ 0.953 µM) |
| C=C[C@]1(C)C[C@@H](OC(=O)N2Cc3ccc([N+](=O)[O-])cc3C2=O)[C@]2(C)[C@H](C)CC[C@]3(CCC(=O)[C@H]32)[C@@H](C)[C@@H]1O | 0.5 µg/mL (≈ 0.953 µM) | 0.5 µg/mL (≈ 0.953 µM) | 0.5 µg/mL (≈ 0.953 µM) | 0.5 µg/mL (≈ 0.953 µM) | 0.5 µg/mL (≈ 0.953 µM) |
| C=C[C@]1(C)C[C@@H](OC(=O)N2Cc3cc(N4CCOCC4)ccc3C2=O)[C@]2(C)[C@H](C)CC[C@]3(CCC(=O)[C@H]32)[C@@H](C)[C@@H]1O | 0.5 µg/mL (≈ 0.885 µM) | 0.5 µg/mL (≈ 0.885 µM) | 0.5 µg/mL (≈ 0.885 µM) | 0.5 µg/mL (≈ 0.885 µM) | 0.5 µg/mL (≈ 0.885 µM) |
| C=C[C@]1(C)C[C@@H](OC(=O)N2Cc3cc(N4CCCCC4)ccc3C2=O)[C@]2(C)[C@H](C)CC[C@]3(CCC(=O)[C@H]32)[C@@H](C)[C@@H]1O | 2 µg/mL (≈ 3.55 µM) | 2 µg/mL (≈ 3.55 µM) | 2 µg/mL (≈ 3.55 µM) | 4 µg/mL (≈ 7.11 µM) | 2 µg/mL (≈ 3.55 µM) |
| C=C[C@]1(C)C[C@@H](OC(=O)N2Cc3cc(NCc4ccccc4)ccc3C2=O)[C@]2(C)[C@H](C)CC[C@]3(CCC(=O)[C@H]32)[C@@H](C)[C@@H]1O | 2 µg/mL (≈ 3.42 µM) | 2 µg/mL (≈ 3.42 µM) | 2 µg/mL (≈ 3.42 µM) | 2 µg/mL (≈ 3.42 µM) | 2 µg/mL (≈ 3.42 µM) |
| C=C[C@]1(C)C[C@@H](OC(=O)N2Cc3cc(NC(=O)C(F)(F)F)ccc3C2=O)[C@]2(C)[C@H](C)CC[C@]3(CCC(=O)[C@H]32)[C@@H](C)[C@@H]1O | 2 µg/mL (≈ 3.39 µM) | 2 µg/mL (≈ 3.39 µM) | 2 µg/mL (≈ 3.39 µM) | 4 µg/mL (≈ 6.77 µM) | 2 µg/mL (≈ 3.39 µM) |
| C=C[C@]1(C)C[C@@H](OC(=O)N2Cc3c(N)cccc3C2=O)[C@]2(C)[C@H](C)CC[C@]3(CCC(=O)[C@H]32)[C@@H](C)[C@@H]1O | 0.0625 µg/mL (≈ 0.126 µM) | 0.0625 µg/mL (≈ 0.126 µM) | 0.0625 µg/mL (≈ 0.126 µM) | 0.0625 µg/mL (≈ 0.126 µM) | 0.0625 µg/mL (≈ 0.126 µM) |
| C=C[C@]1(C)C[C@@H](OC(=O)N2Cc3ccc(N)cc3C2=O)[C@]2(C)[C@H](C)CC[C@]3(CCC(=O)[C@H]32)[C@@H](C)[C@@H]1O | 0.0625 µg/mL (≈ 0.126 µM) | 0.0625 µg/mL (≈ 0.126 µM) | 0.0625 µg/mL (≈ 0.126 µM) | 0.0625 µg/mL (≈ 0.126 µM) | 0.0625 µg/mL (≈ 0.126 µM) |
| C=C[C@]1(C)C[C@@H](OC(=O)N2Cc3ccc(NC(=O)CN4CCOCC4)cc3C2=O)[C@]2(C)[C@H](C)CC[C@]3(CCC(=O)[C@H]32)[C@@H](C)[C@@H]1O | 0.5 µg/mL (≈ 0.804 µM) | 1 µg/mL (≈ 1.61 µM) | 0.5 µg/mL (≈ 0.804 µM) | 1 µg/mL (≈ 1.61 µM) | 0.5 µg/mL (≈ 0.804 µM) |
| C=C[C@]1(C)C[C@@H](OC(=O)N2Cc3ccc(NC(=O)CN4CCN(C)CC4)cc3C2=O)[C@]2(C)[C@H](C)CC[C@]3(CCC(=O)[C@H]32)[C@@H](C)[C@@H]1O | 0.5 µg/mL (≈ 0.788 µM) | 0.5 µg/mL (≈ 0.788 µM) | 0.5 µg/mL (≈ 0.788 µM) | 0.5 µg/mL (≈ 0.788 µM) | 0.5 µg/mL (≈ 0.788 µM) |
| C=C[C@]1(C)C[C@@H](OC(=O)N2Cc3ccc(NC(=O)CN4CCN(CCO)CC4)cc3C2=O)[C@]2(C)[C@H](C)CC[C@]3(CCC(=O)[C@H]32)[C@@H](C)[C@@H]1O | 0.25 µg/mL (≈ 0.376 µM) | 0.25 µg/mL (≈ 0.376 µM) | 0.5 µg/mL (≈ 0.752 µM) | 0.5 µg/mL (≈ 0.752 µM) | 0.5 µg/mL (≈ 0.752 µM) |
| C=C[C@]1(C)C[C@@H](OC(=O)N2Cc3ccc(NC(=O)CCN4CCOCC4)cc3C2=O)[C@]2(C)[C@H](C)CC[C@]3(CCC(=O)[C@H]32)[C@@H](C)[C@@H]1O | 0.25 µg/mL (≈ 0.393 µM) | 0.25 µg/mL (≈ 0.393 µM) | 0.5 µg/mL (≈ 0.786 µM) | 0.5 µg/mL (≈ 0.786 µM) | 0.5 µg/mL (≈ 0.786 µM) |
| C=C[C@]1(C)C[C@@H](OC(=O)N2Cc3ccc(NC(=O)CCN4CCN(C)CC4)cc3C2=O)[C@]2(C)[C@H](C)CC[C@]3(CCC(=O)[C@H]32)[C@@H](C)[C@@H]1O | 0.5 µg/mL (≈ 0.771 µM) | 0.5 µg/mL (≈ 0.771 µM) | 0.5 µg/mL (≈ 0.771 µM) | 0.5 µg/mL (≈ 0.771 µM) | 0.5 µg/mL (≈ 0.771 µM) |
| C=C[C@]1(C)C[C@@H](OC(=O)N2Cc3ccc(NC(=O)CCN4CCN(CCO)CC4)cc3C2=O)[C@]2(C)[C@H](C)CC[C@]3(CCC(=O)[C@H]32)[C@@H](C)[C@@H]1O | 2 µg/mL (≈ 2.95 µM) | 2 µg/mL (≈ 2.95 µM) | 2 µg/mL (≈ 2.95 µM) | 4 µg/mL (≈ 5.89 µM) | 2 µg/mL (≈ 2.95 µM) |
| C=C[C@]1(C)C[C@@H](OC(=O)N2Cc3c(NC(=O)[C@@H](N)C(C)C)cccc3C2=O)[C@]2(C)[C@H](C)CC[C@]3(CCC(=O)[C@H]32)[C@@H](C)[C@@H]1O.Cl | 0.5 µg/mL | 0.5 µg/mL | 0.5 µg/mL | 0.5 µg/mL | 0.5 µg/mL |
| C=C[C@]1(C)C[C@@H](OC(=O)N2Cc3ccc(NC(=O)[C@H](C)N)cc3C2=O)[C@]2(C)[C@H](C)CC[C@]3(CCC(=O)[C@H]32)[C@@H](C)[C@@H]1O.Cl | 0.5 µg/mL | 0.5 µg/mL | 0.5 µg/mL | 0.5 µg/mL | 0.5 µg/mL |
| C=C[C@]1(C)C[C@@H](OC(=O)N2Cc3ccc(NC(=O)[C@@H](N)C(C)C)cc3C2=O)[C@]2(C)[C@H](C)CC[C@]3(CCC(=O)[C@H]32)[C@@H](C)[C@@H]1O.Cl | 1 µg/mL | 1 µg/mL | 1 µg/mL | 2 µg/mL | 1 µg/mL |
| C=C[C@]1(C)C[C@@H](OC(=O)N2CCc3cc(OC)ccc3C2=O)[C@]2(C)[C@H](C)CC[C@]3(CCC(=O)[C@H]32)[C@@H](C)[C@@H]1O | 1 µg/mL (≈ 1.91 µM) | 0.5 µg/mL (≈ 0.955 µM) | 1 µg/mL (≈ 1.91 µM) | 2 µg/mL (≈ 3.82 µM) | 2 µg/mL (≈ 3.82 µM) |
| C=C[C@]1(C)C[C@@H](OC(=O)N2CCc3ccccc3C2=O)[C@]2(C)[C@H](C)CC[C@]3(CCC(=O)[C@H]32)[C@@H](C)[C@@H]1O | 0.25 µg/mL (≈ 0.506 µM) | 0.25 µg/mL (≈ 0.506 µM) | 0.25 µg/mL (≈ 0.506 µM) | 0.25 µg/mL (≈ 0.506 µM) | 0.25 µg/mL (≈ 0.506 µM) |
| C=C[C@]1(C)C[C@@H](OC(=O)N2CCc3ccc([N+](=O)[O-])cc3C2=O)[C@]2(C)[C@H](C)CC[C@]3(CCC(=O)[C@H]32)[C@@H](C)[C@@H]1O | 1 µg/mL (≈ 1.86 µM) | 1 µg/mL (≈ 1.86 µM) | 1 µg/mL (≈ 1.86 µM) | 2 µg/mL (≈ 3.71 µM) | 1 µg/mL (≈ 1.86 µM) |
| C=C[C@]1(C)C[C@@H](OC(=O)N2CCc3cc(OCCN4CCOCC4)ccc3C2=O)[C@]2(C)[C@H](C)CC[C@]3(CCC(=O)[C@H]32)[C@@H](C)[C@@H]1O | 0.5 µg/mL (≈ 0.803 µM) | 0.5 µg/mL (≈ 0.803 µM) | 0.5 µg/mL (≈ 0.803 µM) | 0.5 µg/mL (≈ 0.803 µM) | 0.5 µg/mL (≈ 0.803 µM) |
| C=C[C@]1(C)C[C@@H](OC(=O)N2CCc3cc(OCCN4CCCCC4)ccc3C2=O)[C@]2(C)[C@H](C)CC[C@]3(CCC(=O)[C@H]32)[C@@H](C)[C@@H]1O | 0.5 µg/mL (≈ 0.805 µM) | 1 µg/mL (≈ 1.61 µM) | 0.5 µg/mL (≈ 0.805 µM) | 1 µg/mL (≈ 1.61 µM) | 0.5 µg/mL (≈ 0.805 µM) |
| C=C[C@]1(C)C[C@@H](OC(=O)N2CCc3cc(OCCN4CCN(C)CC4)ccc3C2=O)[C@]2(C)[C@H](C)CC[C@]3(CCC(=O)[C@H]32)[C@@H](C)[C@@H]1O | 0.5 µg/mL (≈ 0.786 µM) | 0.5 µg/mL (≈ 0.786 µM) | 0.5 µg/mL (≈ 0.786 µM) | 0.5 µg/mL (≈ 0.786 µM) | 0.5 µg/mL (≈ 0.786 µM) |
| C=C[C@]1(C)C[C@@H](OC(=O)NC(=O)c2ccc(OC)cc2)[C@]2(C)[C@H](C)CC[C@]3(CCC(=O)[C@H]32)[C@@H](C)[C@@H]1O |  |  |  | 0.0625 µg/mL (≈ 0.126 µM) |  |
| CC(=O)NC[C@H]1CN(c2ccc(N3CCOCC3)c(F)c2)C(=O)O1 [LINEZOLID] | 0.5 µg/mL (≈ 1.48 µM) |  | 0.5 µg/mL (≈ 1.48 µM) |  |  |
